Assay outcomes from PubChem.
NR2F2 inh = NR2F2 (human) inhibition, primary screen; actives 0.7% (n = 370,000); inhibition, % at 8.6 µM; HEK293T NGFI-A luciferase reporter, luminescence; AID 686940;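 active = inhibition above a per-plate cutoff, mean inhibition of test wells between control levels plus 3 SD, cut at about 38% in these data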;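 note: cells cotransfected with COUP-TFII expression vector driving the NGFI-A reporter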
GalR3 antag = human GalR3 antagonism | actives 0.44% (n = 360,000) | O60755 | HEK293 GalR3-CNG cAMP membrane potential fluorescence; galR3 body fused to GalR1 C-terminus | AID 651719 | inhibition, % at 3 µM;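 active = inhibition above the screen-wide average plus 3 SD, cut at about 13% in these data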;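 note: forskolin and galanin both at EC90 stimulate the cells; cAMP rise reported by CNG channel membrane potential dye signal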
SMARCA2 act = activators of SMARCA2 function; actives 1% (n = 370,000); AID 652017; MG213 cells, MMTV-luciferase reporter, dexamethasone, overnight; activation, % at 9.1 µM; in the data active = activation above about 7.8%
NR2E3 ag-1 = activates human NR2E3 receptor; Q9Y5X4; CHO-S Gal4-NCOR/VP16-NR2E3 two-hybrid, luciferase; inhibition of corepressor binding, % at 3.98 µM; actives 0.35% (n = 360,000); AID 602229;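 active = inhibition above the mean of all tested compounds plus 3 SD, cut at about 70% in these data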;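 note: higher means lower luciferase signal from less NR2E3 corepressor binding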
Target sequence (Q9Y5X4 whole entry, looked up, the tested form may be a part): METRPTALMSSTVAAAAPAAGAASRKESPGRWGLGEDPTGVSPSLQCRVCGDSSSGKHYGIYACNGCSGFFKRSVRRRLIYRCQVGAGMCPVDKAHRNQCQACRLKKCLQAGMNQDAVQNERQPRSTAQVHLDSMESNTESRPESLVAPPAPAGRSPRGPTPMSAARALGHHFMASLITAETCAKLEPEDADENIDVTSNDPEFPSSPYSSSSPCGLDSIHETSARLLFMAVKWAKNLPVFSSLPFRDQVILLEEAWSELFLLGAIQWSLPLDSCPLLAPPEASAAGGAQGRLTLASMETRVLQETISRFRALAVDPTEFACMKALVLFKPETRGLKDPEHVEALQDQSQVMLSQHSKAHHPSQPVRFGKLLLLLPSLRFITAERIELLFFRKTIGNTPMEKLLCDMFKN
NR2E3 ag-2 = agonists of human nuclear receptor NR2E3 | Q9Y5X4 | GST-NR2E3/biotin-RetCOR TR-FRET, 1536-well | inhibition of corepressor binding, % at 4.78 µM | actives 0.12% (n = 320,000) | AID 2300;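 active = percent inhibition above the cutoff of mean plus 3 SD of all tested compounds, set per screening campaign, cut at about 20% in these data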
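System: GST-tagged NR2E3 plus biotinylated RetCOR corepressor; Amount: 1.35 nM GST-tagged NR2E3 final; Dosing: single nominal compound dose of 4.8 µM; Schedule: 5 h incubation at 4 °C; Technique: TR-FRET with europium anti-GST and streptavidin-D2, 340 nm excitation; Controls: biotin wells as high control, 0.6% DMSO wells as low control.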
NR2E3 ag confirm = NR2E3 agonism confirmed in two-hybrid assay. shares compounds with NR2E3 ag-1. CHO-S mammalian two-hybrid NR2E3-NCOR, luciferase luminescence. inhibition, % at 3.98 µM. actives 51% (n = 2,300). AID 624378;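 active = average inhibition above a cutoff equal to the mean inhibition of all tested compounds plus one SD, cut at about 70% in these data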
VP16 counter = GAL4-VP16 reporter inhibition in NR2E3 agonist counterscreen. shares compounds with NR2E3 ag-1. CHO-S GAL4-VP16 luciferase reporter, luminescence. inhibition, % at 3.98 µM. actives 29% (n = 2,300);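 active = mean inhibition above a cutoff equal to the average over all tested compounds plus one standard deviation, cut at about 70% in these data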;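 note: luciferase from a UAS reporter driven by GAL4-VP16 transactivation; higher means less reporter light so more repression of VP16 activity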
Numbers stand for hits; - = inactive; . = no result given. This is a sample that favours compounds with a hit; in the whole collection about 2.2% have one here.

SMILES	NR2F2 inh	GalR3 antag	SMARCA2 act	NR2E3 ag-1	NR2E3 ag-2	NR2E3 ag confirm	VP16 counter
COCc1nnc(NC(=O)c2cc(C(=O)OC)cc([N+](=O)[O-])c2)s1	-	-	-	-	-	.	.
O=C(NCc1ccc(Cl)cc1)C1CCCN(c2ncccn2)C1 (centres undefined)	-	.	-	.	.	.	.
C[C@H](CO)N1C[C@H](C)[C@@H](CN(C)C(=O)Nc2ccc(C(C)(C)C)cc2)OCc2cn(nn2)CCCC1=O	-	-	-	.	.	.	.
COc1cccc2sc3ccc(C#CC4(O)CCCCC4)cc3c(=O)c12	-	-	-	-	-	.	.
Cc1ccc(OCCN2CCC2(C)C(=O)NCc2cccc3ccccc23)cc1 (centres undefined)	-	-	-	-	.	.	.
Cc1nc2ccccc2c2oc(C(=O)NCc3ccc4c(c3)OCO4)cc12	-	.	-	-	-	-	-
CCOC(=O)c1cnn(-c2ccccc2)c1N	-	-	-	-	-	.	.
O=C(O)c1ccc(N=NNc2cccc([N+](=O)[O-])c2)cc1	-	-	-	-	-	.	.
CCN(c1ccccc1)S(=O)(=O)c1ccc(C(=O)Nc2nnc(CSC)o2)cc1	-	-	-	-	-	93.3	-
Cc1occc1C(=O)N1CCN(c2ccc(Cl)c(Cl)c2)CC1	-	-	-	-	-	81	-
COc1ccc(C(=O)Nc2cnn(Cc3ccc(Cl)cc3)c2)cc1OC	-	-	-	-	-	-	-
Cc1cccc(NC(=O)c2ccc([N+](=O)[O-])s2)n1	-	-	-	-	-	.	.
C#CCN1CC(N(C)CCOC(=O)c2cc3ccccc3[nH]2)CS1(=O)=O (centres undefined)	-	.	-	.	.	.	.
C=CCN(C(=O)[C@@H](C)[C@@H](O)c1ccc2ccccc2c1)c1ccccc1	-	.	-	.	.	.	.
O=C(Nc1nnc(-c2ccccc2F)s1)c1cccnc1	-	-	-	-	-	.	.
COC(=O)[C@]12C[C@H](CC(=O)NCCCN3CCCC3=O)C(=O)N(Cc3ccco3)C1=C[C@H](C1CCCC1)O[C@@H]2C	-	.	-	.	.	.	.
Cc1ccccc1Nc1nc(N)nc(CSc2nc3ccccc3c(=O)n2C)n1	-	-	-	88	-	-	-
COc1ccc(S(=O)(=O)Nc2ccc(CC#N)cc2)cc1	-	-	-	-	-	.	.
CC(C)c1cc(C(=O)N(C2CCCCC2)C2CCCCC2)no1	-	.	-	.	.	.	.
CC(=O)Nc1ccc(S(=O)(=O)N2CCN=C2SCc2cccc(C)c2)cc1	-	-	-	-	-	.	.
CCCC(=O)N1CCC[C@]2(CC[C@@H](CCC(=O)N(CC)CC)O2)C1	-	.	-	.	.	.	.
O=C(NC(=S)N(Cc1ccccc1)Cc1ccccc1)c1ccccc1F	-	-	-	-	-	-	-
CCOC(=O)c1ccc(NC(=O)CSc2nnc(SCc3cccc4ccccc34)s2)cc1	-	.	-	.	.	.	.
CCC1(O)C(=O)OCc2c1cc1n(c2=O)Cc2cc3c(N)cccc3nc2-1 (centres undefined)	-	-	-	86.1	.	94.1	-
O=C(NC1CCCCN(Cc2cccc(F)c2)C1=O)c1cccc(F)c1 (centres undefined)	-	.	-	.	.	.	.
SMILES	NR2F2 inh	GalR3 antag	SMARCA2 act	NR2E3 ag-1	NR2E3 ag-2	NR2E3 ag confirm	VP16 counter
O=C(NC(NNc1ccc([N+](=O)[O-])cc1)(C(F)(F)F)C(F)(F)F)c1ccc(Cl)cc1	-	-	-	-	-	80.3	84.9
CN(CC(=O)Nc1cccc(F)c1)C(=O)c1cc(S(=O)(=O)N2CCN(c3ccccc3)CC2)ccc1Cl	-	-	-	-	-	-	-
COC(=O)CN(Cc1cn(Cc2ccccc2)nn1)S(=O)(=O)c1ccccc1Br	-	.	-	.	.	.	.
c1ccc(Cn2c(SC3CCCCC3)nnc2-c2cccnc2)cc1	-	.	-	.	.	.	.
OCCCNc1cc(-c2ccnc(Nc3cccc(Cl)c3)n2)ccn1	60.5	-	-	99.4	-	100.0	95.0
CCCCCCCCN1C(=O)N2Cc3cc(F)ccc3C2CS1(=O)=O (centres undefined)	-	.	-	.	.	.	.
O=C(NCCCN1CCN(c2ccc(F)cc2)CC1)Nc1ccccc1	-	.	-	.	.	.	.
COc1ccc(NS(=O)(=O)c2ccc3c(c2)Cc2ccccc2-3)cn1	-	-	-	85.2	-	92.8	76.7
CC(C)OC(=O)CSc1nnc(CNc2ccc(Cl)cc2)n1Cc1ccccc1	-	-	-	73	-	-	-
C=CCN=C1NN=C(c2cc(C)n(CC=C)c2C)CS1	77	-	-	-	-	-	-
